Assay results: ChEMBL document CHEMBL1124368 (J Med Chem, 1989)
pIC50: −log10 of the molar value. Each block holds one compound with its values, some of them ahead of it.

Assays:
[1] = target: T1, Dihydrofolate reductase (Rattus norvegicus, UniProt Q920D2); assay: In vitro inhibitory concentration against rat liver dihydrofolate reductase(DHFR); settings: read-out: I50
T1 sequence (Q920D2 whole entry): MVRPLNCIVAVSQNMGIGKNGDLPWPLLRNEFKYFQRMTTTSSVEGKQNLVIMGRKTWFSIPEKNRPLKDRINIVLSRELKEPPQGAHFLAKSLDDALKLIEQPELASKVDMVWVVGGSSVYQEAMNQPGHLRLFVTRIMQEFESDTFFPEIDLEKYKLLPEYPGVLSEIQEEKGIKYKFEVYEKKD
Method in brief: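 Partially purified rat liver DHFR, prepared by the Bertino and Fischer method, assayed spectrophotometrically at 340 nm. I50 is the final inhibitor concentration that cuts the reaction rate to 50% of the uninhibited rate. […] Inhibitors were dissolved in 0.1 M HCl or 95% ethanol.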

[2] = system: Mus musculus; assay: Mean of weight gain from day 0 to day 24 at a dose of 25 mg/kg/day of compound; type: functional; design: unit not given here
Method in brief: (§1)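 M5076 reticulum cell sarcoma: 10⁶ cells implanted im into the left leg of female BDF₁ mice (groups of five) on day 0. Drug in 10–20% DMSO in arachis oil was given ip daily on days 1–17. Weight change is the mean weight gain from day 0 to day 24.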

[3] = system: Mus musculus; assay: Ratio of tumor volume of test(T) animals compared to control(C) animals x 100 T/C(%)] at a dose of 25 mg/kg/day; type: functional
Method in brief: (§2)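 M5076 reticulum cell sarcoma: 10⁶ cells implanted im into the left leg of female BDF₁ mice (groups of five) on day 0. Treatment was ip, daily on days 1–17, in 10–20% DMSO in arachis oil. T/C% is treated tumor volume over control tumor volume × 100.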

[4] = system: Mus musculus; assay: Ratio of tumor volume of test(T) animals compared to control(C) animals x 100 T/C(%)] at a dose of 6.25 mg/kg/day; type: functional; method in brief: as §2
[5] = system: Mus musculus; assay: Mean of weight gain from day 0 to day 24 at a dose of 6.25 mg/kg/day; type: functional; design: unit not given here; method in brief: as §1
[6] = system: Mus musculus; assay: (§3) Mean of weight gain from day 0 to day 24 at a dose of 3.125 mg/kg/day of compound; type: functional; method in brief: as §1
[7] = system: Mus musculus; assay: Tumor volume in 24 days after tumor implantation at a dose of 6.25 mg/kg/day; type: functional
Method in brief: (§4)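 10⁶ M5076 reticulum cell sarcoma cells were injected im into the left leg of female BDF₁ mice, five per group, on day 0. Compound in 10–20% DMSO/arachis oil was dosed ip daily on days 1–17. Tumor volumes (mm³) were recorded on days 12, 16, 20 and 24 after implantation, with NM marking a tumor that could not be measured.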

[8] = system: Mus musculus; assay: Mean of weight gain from day 0 to day 24 at a dose of 12.5 mg/kg/day of compound; type: functional; design: unit not given here; method in brief: as §1
[9] = system: Mus musculus; assay: Ratio of tumor volume of test(T) animals compared to control(C) animals x 100 T/C(%)] at a dose of 12.50 mg/kg/day; type: functional; method in brief: as §2
[10] = system: Mus musculus; assay: Tumor volume in 24 days after tumor implantation at a dose of 3.125 mg/kg/day; type: functional; method in brief: as §4
[11] = system: Mus musculus; assay: Ratio of tumor volume of test(T) animals compared to control(C) animals x 100 T/C(%)] at a dose of 3.125 mg/kg/day; type: functional; method in brief: as §2
[12] = system: Mus musculus; assay: Tumor volume in 16 days after tumor implantation at a dose of 3.125 mg/kg/day of compound; type: functional; method in brief: as §4
[13] = system: Mus musculus; assay: Tumor volume in 24 days after tumor implantation at a dose of 12.5 mg/kg/day; type: functional; method in brief: as §4
[14] = system: Mus musculus; assay: Tumor volume in 20 days after tumor implantation at a dose of 3.125 mg/kg/day; type: functional; method in brief: as §4
[15] = system: Mus musculus; assay: Tumor volume in 16 days after tumor implantation at a dose of 50 mg/kg/day of compound; NM=Tumor not measurable; type: functional, organism-based; method in brief: as §4
[16] = system: Mus musculus; assay: Tumor volume in 20 days after tumor implantation at a dose of 6.25 mg/kg/day of compound; type: functional; method in brief: as §4
[17] = system: Mus musculus; assay: Tumor volume in 24 days after tumor implantation at a dose of 25 mg/kg/day of compound; type: functional; method in brief: as §4
[18] = system: Mus musculus; assay: as §3; type: functional; design: unit not given here; method in brief: as §1
[19] = system: Mus musculus; assay: Number of survivors versus treated on day 24 at a dose of 12.5 mg/kg/day of compound; Tumor not measurable; type: functional, organism-based
[20] = system: Mus musculus; assay: Number of survivors versus treated on day 24 at a dose of 6.25 mg/kg/day of compound; Tumor not measurable; type: functional, organism-based
[21] = system: Mus musculus; assay: Tumor volume in 20 days after tumor implantation at a dose of 3.125 mg/kg/day of compound; NM=tumor not measureable; type: functional, organism-based; method in brief: as §4
[22] = system: Mus musculus; assay: Mean of weight gain from day 0 to day 24 at a dose of 3.125 mg/kg/day of compound (maximum activity noticed); type: functional; method in brief: as §1
[23] = system: Mus musculus; assay: Tumor volume in 16 days after tumor implantation at a dose of 3.125 mg/kg/day of compound; NM=tumor not measureable; type: functional, organism-based; method in brief: as §4
[24] = system: Mus musculus; assay: Tumor volume in 12 days after tumor implantation at a dose of 3.125 mg/kg/day of compound; NM=tumor not measureable.; type: functional, organism-based; method in brief: as §4
[25] = system: Mus musculus; assay: Number of survivors versus treated on day 24 at a dose of 6.25 mg/kg/day of compound; none of them survived(0/5); type: functional
[26] = system: Mus musculus; assay: Number of survivors treated on day 24 at a dose of 25 mg/kg/day of compound expressed as ratio of (test/control); none of them survived(0/5); type: functional
[27] = system: Mus musculus; assay: Ratio of tumor volume of test(T) animals compared to control(C) animals x 100 T/C(%)] at a dose of 3.125 mg/kg/day of compound; maximal activity for this system.; type: organism-based; settings: in vivo; method in brief: as §2
[28] = system: Mus musculus; assay: Number of survivors versus treated on day 24 at a dose of 12.5 mg/kg/day of compound; none of them survived(0/5); type: functional
[29] = system: Mus musculus; assay: Tumor volume in 24 days after tumor implantation at a dose of 3.125 mg/kg/day of compound; NM=tumor not measureable; type: functional, organism-based; method in brief: as §4

SMILES: CCc1nc(N)nc(N)c1-c1ccc(NCc2ccc(F)cc2)c([N+](=O)[O-])c1
Weight change [2]: 4.3 | Antitumor activity [3]: <8% | Antitumor activity [4]: 20% | Weight change [5]: 2.5 | Weight change [6]: 3.8 | Tumor volume [7]: 448 mm**3 | Weight change [8]: 2 | Antitumor activity [9]: 17% | Tumor volume [10]: 1555 mm**3 | Antitumor activity [11]: 68% | Tumor volume [12]: 337 mm**3 | Tumor volume [13]: 386 mm**3 | Tumor volume [14]: 539 mm**3

SMILES: CCc1nc(N)nc(N)c1-c1ccc(NC)c([N+](=O)[O-])c1
Weight change [2]: 2.1 | Tumor volume [15]: Not measurable | Tumor volume [16]: 640 mm**3 | Antitumor activity [3]: 10% | Antitumor activity [4]: 35% | Weight change [5]: 3.3 | Tumor volume [17]: 220 mm**3 | Tumor volume [7]: 805 mm**3 | Weight change [8]: 2.1 | Antitumor activity [9]: 20% | Tumor volume [10]: 1407 mm**3 | Antitumor activity [11]: 61% | Tumor volume [13]: 462 mm**3 | Weight change [18]: 4.3 | Tumor volume [14]: 822 mm**3

SMILES: CCc1nc(N)nc(N)c1-c1ccc(NCc2ccc(C(F)(F)F)cc2)c([N+](=O)[O-])c1
Weight change [2]: 6.2 | Antitumor activity [3]: <8% | Antitumor activity [4]: 20% | Weight change [5]: 2.3 | Tumor volume [7]: 454 mm**3 | Weight change [8]: 2 | Antitumor activity [9]: 12% | Tumor volume [10]: 948 mm**3 | Antitumor activity [11]: 40% | Tumor volume [12]: 291 mm**3 | Tumor volume [13]: 265 mm**3 | Weight change [18]: 3.4 | Tumor volume [14]: 627 mm**3

SMILES: CCc1nc(N)nc(N)c1-c1ccc(NCc2ccccc2)c([N+](=O)[O-])c1
Weight change [2]: 1.7 | Tumor volume [16]: 301 mm**3 | Antitumor activity [3]: <8% | Antitumor activity [4]: 34% | Weight change [5]: 2.1 | Tumor volume [7]: 932 mm**3 | Weight change [8]: 1.6 | Antitumor activity [9]: 21% | Tumor volume [10]: 1454 mm**3 | Antitumor activity [11]: 53% | Tumor volume [13]: 586 mm**3 | Weight change [18]: 2.2 | Tumor volume [14]: 443 mm**3

SMILES: CCc1nc(N)nc(N)c1-c1ccc([N+](=O)[O-])c(NCc2ccccc2)c1
pIC50 [1]: 5.04

SMILES: CCc1nc(N)nc(N)c1-c1ccc(N(CC)Cc2ccccc2)c([N+](=O)[O-])c1
Weight change [2]: 0.8 | Tumor volume [16]: 492 mm**3 | Antitumor activity [3]: <8% | Antitumor activity [4]: 31% | Weight change [5]: 1.6 | Tumor volume [7]: 854 mm**3 | Weight change [8]: 1.1 | Antitumor activity [9]: 12% | Tumor volume [10]: 1375 mm**3 | Survivors [19]: Not measurable | Antitumor activity [11]: 50% | Survivors [20]: Not measurable | Tumor volume [13]: 316 mm**3 | Weight change [18]: 2.3 | Tumor volume [14]: 698 mm**3

SMILES: CCc1nc(N)nc(N)c1-c1ccc([N+](=O)[O-])c(N(C)Cc2ccccc2)c1
pIC50 [1]: 6.36

SMILES: Cc1nc(N)nc(N)c1-c1ccc(Cl)c(Cl)c1 [METOPRINE]
Tumor volume [21]: Not measurable | Weight change [22]: 4.9 | Tumor volume [23]: Not measurable | Tumor volume [24]: Not measurable | Survivors [25]: 0 | Survivors [26]: 0 | T/C [27]: < 8% | Survivors [28]: 0 | Tumor volume [29]: Not measurable

SMILES: CCc1nc(N)nc(N)c1-c1ccc(NCc2ccc(OC)c(OC)c2)c([N+](=O)[O-])c1
Antitumor activity [4]: 9% | Weight change [5]: 0.9 | Tumor volume [7]: 324 mm**3 | Tumor volume [10]: 371 mm**3 | Antitumor activity [11]: 10% | Weight change [18]: 1

SMILES: CCc1nc(N)nc(N)c1-c1ccc(NCc2ccc(Cl)cc2)c([N+](=O)[O-])c1
Antitumor activity [4]: 20% | Weight change [5]: 3.3 | Tumor volume [7]: 597 mm**3 | Weight change [8]: 2.9 | Antitumor activity [9]: 13% | Tumor volume [10]: 873 mm**3 | Antitumor activity [11]: 29% | Tumor volume [13]: 380 mm**3 | Weight change [18]: 3.2 | Tumor volume [14]: 552 mm**3

SMILES: CCc1nc(N)nc(N)c1-c1ccc(NCc2ccc(OC)cc2)c([N+](=O)[O-])c1
Weight change [2]: 0.2 | Tumor volume [16]: 416 mm**3 | Antitumor activity [3]: <8% | Antitumor activity [4]: 30% | Weight change [5]: 3.6 | Tumor volume [7]: 875 mm**3 | Weight change [8]: 2.3 | Antitumor activity [9]: 21% | Tumor volume [10]: 1482 mm**3 | Antitumor activity [11]: 50% | pIC50 [1]: 7.70 | Tumor volume [12]: 306 mm**3 | Tumor volume [13]: 636 mm**3 | Weight change [18]: 4.1 | Tumor volume [14]: 831 mm**3

Further lines, results first:

pIC50 [1]: 4.17
SMILES: CCc1nc(N)nc(N)c1-c1ccc(N(C)C)c(N)c1

pIC50 [1]: 5.10
SMILES: CCc1nc(N)nc(N)c1-c1ccc(N2CCOCC2)c([N+](=O)[O-])c1

pIC50 [1]: 7.00
SMILES: CCc1nc(N)nc(N)c1-c1ccc(N(C)Cc2ccccc2)c(N)c1

pIC50 [1]: < 4.60
SMILES: CCc1nc(N)nc(N)c1-c1ccc(N2CCN(C)CC2)c(N)c1

pIC50 [1]: 5.77
SMILES: CCc1nc(N)nc(N)c1-c1ccc(N2CCCC2)c([N+](=O)[O-])c1

pIC50 [1]: < 4.60
SMILES: CCc1nc(N)nc(N)c1-c1ccc(N2CCCC2)c(N)c1

pIC50 [1]: 5.21
SMILES: CCc1nc(N)nc(N)c1-c1ccc(N(C)C)cc1

pIC50 [1]: 7.10
SMILES: CCc1nc(N)nc(N)c1-c1ccc(Cl)c([N+](=O)[O-])c1

pIC50 [1]: < 4.60
SMILES: CCc1nc(N)nc(N)c1-c1ccc(N2CCCCC2)c(N)c1

pIC50 [1]: < 4.60
SMILES: CCc1nc(N)nc(N)c1-c1ccc(N2CCOCC2)c(N)c1

pIC50 [1]: < 4.60
SMILES: CCc1nc(N)nc(N)c1-c1ccc(N2CCNCC2)c(N)c1

pIC50 [1]: 5.51
SMILES: CCc1nc(N)nc(N)c1-c1ccc(N2CCNCC2)c([N+](=O)[O-])c1

pIC50 [1]: 5.40
SMILES: CCc1nc(N)nc(N)c1-c1ccc(N(CC)Cc2ccccc2)c(N)c1

pIC50 [1]: 5.41
SMILES: CCc1nc(N)nc(N)c1-c1ccc(N2CCN(C)CC2)c([N+](=O)[O-])c1

pIC50 [1]: 5.07
SMILES: CCc1nc(N)nc(N)c1-c1ccc(N(C)C2CCCCC2)c(N)c1
